Source: PMC2650391 (Molecular cell, 2009)
Where no end group is shown, it is not given here.

Key:
[1] = test system: H3K4me3 at Smc4, Egln1, Ext1 promoters; experiment: ChIP Realtime-PCR, H3K4me3 levels at target promoters; assay type: cell-based; conditions: doxorubicin treatment, all samples
[2] = test system: H3K4me peptides / ING4 PHD finger; experiment: Biotinylated histone peptide pull-down, Western analysis; assay type: binding; conditions: individual substitutions, GST-fusion proteins
[3] = test system: gene promoters in HT1080 cells; experiment: ChIP-chip on whole genome promoter tiling arrays; assay type: cell-based; conditions: doxorubicin treatment; 292 doxorubicin-induced target promoters
[4] = test system: Egln1, Ext1 and Smc4 mRNA; experiment: mRNA expression Realtime-PCR; assay type: cell-based; conditions: HT1080; relative to untreated wild-type cells
Procedure, shortened: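 HT1080 cells stably carrying vector, Flag-ING4 or Flag-ING4D213A, with doxorubicin-induced DNA damage. Transcripts measured by real-time PCR with TaqMan gene expression assays. Values are relative change versus untreated wild-type cells; error bars s.e.m.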

[5] = test system: T47D cells; experiment: Soft agar assay, anchorage-independent growth; assay type: cell-based; conditions: colonies scored after 21 days, vs control vector
Procedure, shortened: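 T47D cells stably carrying pMSCV-ING4, pMSCV-ING4D213A or empty pMSCV; 55,000 cells plated in […] soft agar growth medium over a 1% agar base layer. Medium refreshed every three days; colonies counted at day 21. Four independent experiments, S.E.M.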

[6] = test system: purified polynucleosomes (H3K4me3); experiment: Polynucleosome binding, Western analysis; conditions: recombinant proteins
Procedure, shortened: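 Recombinant ING4 PHD finger proteins, wild type or carrying substitutions in the H3K4me3-binding surface, incubated with purified polynucleosomes. Bound material detected by Western blot with antibodies to the four core histones, H3K4me3 and H3K9me3.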

[7] = test system: HT1080 cells; experiment: TUNEL assay of ING4-dependent apoptosis; assay type: cell-based; conditions: HT1080, 400 ng/ml doxorubicin 20 hours, 48 hours after transfection
Procedure, shortened: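 HT1080 cells transfected with the plasmids, then given 400 ng/ml doxorubicin for 20 h, assayed 48 h after transfection. Cells fixed in methanol at −20C for 20 min, TUNEL-stained (TMR red) and mounted with DAPI. TUNEL-positive cells counted from images; s.e.m. from 3 independent fields.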

[8] = test system: H3K4me3; experiment: Global H3K4me3 levels, Western analysis of cell lysates; assay type: cell-based; conditions: demethylase transfection, ± ING4 overexpression
Procedure, shortened: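 Cells transfected with Rbp2 or Plu-1 demethylase, with or without ING4 overexpression. Whole-cell lysates probed by Western blot for H3K4me3. Four independent experiments, error bars S.E.M.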

COc1cccc2c1C(=O)c1c(O)c3c(c(O)c1C2=O)C[C@@](O)(C(=O)CO)C[C@@H]3O[C@H]1C[C@H](N)[C@H](O)[C@H](C)O1 [doxorubicin]
H3K4me3 levels at Smc4, Egln1 and Ext1 promoters [1]: modestly induced

D213A: ING4PHD with substitution D213A (EPTYCLCHQVSYGEMIGCANPDCSIEWFHFACVGLTTKPRGKWFCPR; cysteine pairing not given here; also: GST fusion, end not given here)
binding of ING4PHD mutants to H3K4me peptides in pull-down [2]: abrogated binding of the ING4PHD to the H3K4me peptides

ING4D213A: ING4 with a point mutation that abrogates H3K4me3 binding
average occupancy on DNA damage-dependent promoters [3]: largely absent compared to the wild-type protein
baseline smc4 expression [4]: inhibits baseline expression
growth in soft agar [5]: failed to inhibit soft agar growth

ING4PHD: recombinant ING4 PHD finger, aa 195–241 (EPTYCLCHQVSYGEMIGCDNPDCSIEWFHFACVGLTTKPRGKWFCPR; cysteine pairing not given here; also: GST fusion, end not given here)
interaction with H3K4me3 in nucleosomes [6]: occurs in the context of nucleosomes

PLU-1: H3K4me3-demethylase
ING4-dependent apoptosis [7]: abrogated ING4-dependent apoptosis
total H3K4me3 levels [8]: decreased total H3K4me3 levels

RBP2: H3K4me3-demethylase
ING4-dependent apoptosis [7]: abrogated ING4-dependent apoptosis
total H3K4me3 levels [8]: decreased total H3K4me3 levels

W221A: ING4PHD with substitution W221A (EPTYCLCHQVSYGEMIGCDNPDCSIEAFHFACVGLTTKPRGKWFCPR; cysteine pairing not given here; also: GST fusion, end not given here)
binding of ING4PHD mutants to H3K4me peptides in pull-down [2]: abrogated binding of the ING4PHD to the H3K4me peptides

Y198A: ING4PHD with substitution Y198A (EPTACLCHQVSYGEMIGCDNPDCSIEWFHFACVGLTTKPRGKWFCPR; cysteine pairing not given here; also: GST fusion, end not given here)
binding of ING4PHD mutants to H3K4me peptides in pull-down [2]: abrogated binding of the ING4PHD to the H3K4me peptides
